Measurements from ChEMBL document CHEMBL4038311, “An Ursolic Acid Derived Small Molecule Triggers Cancer Cell Death through Hyperstimulation of Macropinocytosis” (J Med Chem, 2017).
Activity calls are given as the source filed them. The rule behind the calls is not given here.

Columns and labels:
[1] = test system: HeLa; test: Induction of autophagy in human HeLa cells assessed as cytosolic autophagosomes formation at 20 uM after 24 hrs by transmission electron microscopic analysis; type: functional, cell-based
Outline: (§1)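 HeLa exposed to 20 µM for 24 h, then fixed, dehydrated and resin-embedded. Ultrathin sections on copper grids stained with uranyl acetate and lead citrate, then examined by TEM.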

[2] = Cytotoxicity against HDF assessed as vacuole formation at 20 uM after 24 hrs by phase contrast microscopic analysis relative to control; type: cell-based; settings: human
Outline: (§2)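 C2C12 or HDF cells given 20 µM or 0.1% DMSO for 24 h, then imaged live by phase-contrast microscopy.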

[3] = test system: C2C12; test: Cytotoxicity against mouse C2C12 cells assessed as vacuole formation at 20 uM after 24 hrs by phase contrast microscopic analysis relative to control; type: cell-based; settings: c2c12, 24 h; outline: as §2
[4] = test system: MCF7; test: Anticancer activity against human MCF7 cells assessed as vacuole formation at 20 uM after 24 hrs by phase contrast microscopic analysis; type: functional, cell-based
[5] = test system: HeLa; test: Anticancer activity against human HeLa cells assessed as vacuole formation at 20 uM preincubated cells with Z-VAD-FMK for 1 hr followed by compound addition measured after 24 hrs by phase contrast microscopic analysis; type: functional, cell-based
Outline: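 HeLa pretreated 1 h with or without z-VAD-FMK, then given 20 µM or DMSO. Phase-contrast images taken at 24 h.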

[6] = test system: HeLa; test: Induction of macropinocytosis in human HeLa cells assessed as formation of lysosomal degradative compartments at 20 uM after 24 hrs by Lysotracker red staining-based confocal microscopic analysis; type: functional, cell-based
Outline: (§3)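 HeLa given 20 µM for 24 h, then labelled live with 50 nM LysoTracker Red (30 min) or 200 nM MitoTracker Red CMXRos (1 h) in medium, after Lucifer yellow loading. Imaged live by confocal microscopy.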

[7] = test system: HeLa; test: Anticancer activity against human HeLa cells assessed as decrease in cell viability at 20 uM preincubated cells with 3-MA followed by compound addition measured after 24 to 48 hrs by CCK8 assay; type: functional, cell-based
Outline: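 HeLa cells pretreated 1 h with or without 3-MA, then exposed to 20 µM or 0.1% DMSO for 24 h or 48 h. Viability by CCK-8 absorbance at 450 nm.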

[8] = test system: HeLa; test: Induction of macropinocytosis in human HeLa cells assessed as colocalization of lucifer yellow and lysosomal marker LAMP1 at 20 uM after 6 to 24 hrs by confocal microscopic analysis; type: functional, cell-based; settings: TDE = time-dependent effect
Outline: (§4)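 HeLa on poly-L-lysine coverslips given 0.1% DMSO or 20 µM for indicated times, then loaded with Lucifer yellow CH. Fixed in 4% PFA 30 min, permeabilized with 0.1% Triton X-100, blocked with 5% BSA. Anti-EEA1, -LAMP1 or -Rab7 applied overnight at 4 °C, Alexa488 secondary 1 h, DAPI counterstain. Confocal imaging.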

[9] = test system: HeLa; test: Induction of methuosis in human HeLa cells assessed as increase in vacuole formation preincubated cells with vacuolar-type H+-ATPase inhibitor Baf-A1 for 1 hr followed by compound addition measured after 24 hrs by phase contrast microscopic analysis; type: functional, cell-based
Outline: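 HeLa cells (DMEM, 10% FBS, penicillin/streptomycin, 37 °C, 5% CO2) were given 100 nM bafilomycin A1 for 1 h before compound addition. Vacuole formation was then scored by phase-contrast imaging of live cells.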

[10] = test system: HeLa; test: Induction of macropinocytosis in human HeLa cells assessed as formation of mitochondrial degradative compartments at 20 uM after 24 hrs by Mitotracker red staining-based confocal microscopic analysis; type: functional, cell-based; outline: as §3
[11] = test system: HepG2; test: Anticancer activity against human HepG2 cells assessed as cell viability after 48 hrs by CCK8 assay; type: functional, cell-based; settings: HepG2, 48 h
Outline: (§5)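 Seeded at 1000 cells/well in DMEM with 10% FBS at 37 °C, 5% CO2, overnight pre-incubation. Serial dilutions from a 100 mM DMSO stock gave final 0–50 µM, with 48 h exposure. CCK-8 read at 450 nm. IC50 fitted against DMSO control, given with s.d., n = 3 independent experiments.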

[12] = test system: HeLa; test: Induction of apoptosis in human HeLa cells assessed as pyknotic chromatin formation at 20 uM after 24 hrs by transmission electron microscopic analysis; type: functional, cell-based; outline: as §1
[13] = test system: HeLa; test: Induction of macropinocytosis-like cytosolic vacuolization in human HeLa cells at 20 uM measured within 4 hrs by time lapse phase contrast microscopic analysis; type: functional, cell-based
Outline: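 HeLa plated at 50,000 per glass-bottom dish, pre-incubated overnight, then given 20 µM in a live-cell chamber (37 °C, 5% CO2). Phase-contrast frames captured every 90 sec.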

[14] = test system: HT-1080; test: Anticancer activity against human HT1080 cells assessed as cell viability at 20 uM after 48 hrs by CCK8 assay relative to control; type: functional; settings: HT-1080, 48 h, read-out: Activity
Outline: (§6)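 Cells (5000/well, pre-incubated overnight) exposed to 20 µM for 48 h. CCK-8 absorbance read at 450 nm. Viability given as percent of vehicle (DMSO) control, mean ± SD. Six parallel wells per condition, at least three independent repeats.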

[15] = test system: HeLa; test: Induction of macropinocytosis in human HeLa cells assessed as colocalization of lucifer yellow and late endosomal marker Rab7 at 20 uM after 6 to 24 hrs by confocal microscopic analysis; type: functional, cell-based; settings: TDE = time-dependent effect; outline: as §4
[16] = test system: HeLa; test: Induction of macropinocytosis-like cytosolic vacuolization in human HeLa cells at 20 uM after 24 hrs by transmission electron microscopic analysis; type: functional, cell-based; outline: as §1
[17] = test system: HeLa; test: Induction of methuosis in human HeLa cells assessed as increase in number of cells with macropinosomes at 20 uM preincubated cells with macropinocytosis inhibitor EIPA for 30 mins followed by compound addition measured up to 72 hrs; type: functional, cell-based
Outline: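 HeLa pretreated 30 min with or without 50 µM EIPA, then given 20 µM or DMSO for 4, 8, 12, 18, 24, 36, 48, 60 and 72 h. Cells bearing macropinosomes scored manually from field images and expressed as percentage of cells.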

[18] = test system: SK-N-MC; test: Anticancer activity against human SK-N-MC cells assessed as cell viability after 48 hrs by CCK8 assay; type: functional, cell-based; outline: as §5
[19] = test system: HeLa; test: Induction of autophagy in human HeLa cells assessed as LC3-2 accumulation at 20 uM preincubated cells with 3-MA followed by compound addition measured after 24 hrs by Western blot analysis; type: functional, cell-based
Outline: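 HeLa pretreated 1 h with or without 3-MA, then 20 µM for 24 h. Lysed in RIPA with protease inhibitors, protein by BCA, SDS-PAGE onto PVDF. Blocked 5% milk, anti-LC3 overnight at 4 °C, secondary 2 h at RT. Infrared imaging, GAPDH loading control.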

[20] = test system: HeLa; test: Anticancer activity against human HeLa cells assessed as cell viability at 20 uM after 48 hrs by CCK8 assay relative to control; type: functional; settings: read-out: Activity; outline: as §6
[21] = test system: HeLa; test: Anticancer activity against human HeLa cells assessed as reduction in colony formation after 48 hrs by Giemsa staining-based assay; type: functional, cell-based
Outline: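 HeLa cells exposed 48 h to 15, 20 or 25 µM, then reseeded at 500 cells/well in six-well plates. After 15 days, colonies fixed in methanol, stained with Giemsa, photographed and counted.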

IC50 [11]: 16.6 µM
IC50 [18]: 17.1 µM
Structure (SMILES): C[C@H]1[C@H](C)CC[C@]2(C(=O)O)CC[C@]3(C)C(=CC[C@@H]4[C@@]5(C)Cc6cnn(-c7ccc(C#N)cc7)c6C(C)(C)[C@@H]5CC[C@]43C)[C@H]12
Activity [1]: inactive
Activity [2]: Toxic
Activity [3]: Toxic
Activity [4]: Active
Activity [5]: Active
Activity [6]: Active
Activity [7]: Active
Activity [8]: Tde
Activity [9]: inactive
Activity [10]: Active
Activity [12]: inactive
Activity [13]: Active
viability at 20 µM [14]: 26.8%
Activity [15]: Tde
Activity [16]: Active
Activity [17]: inactive
Activity [19]: inactive
viability at 20 µM [20]: 18.6%
Activity [21]: Dose-dependent effect
